# OXTR agonist: human OXTR agonists, primary screen, fluorescence, CHO-OTR cells, Fluo-8 calcium; Oxytocin receptor (Homo sapiens), P30559; Fluo-8 calcium fluorescence; normalized: DMSO 0%, oxytocin 100%; activation, % at 3 µM; actives 0.32% (n = 320,000);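 active = activation above the mean of all tested compounds plus 3 SD, cutoff set per screening run, cut at about 20% in these data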;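 note: peak over basal fluorescence ratio from a 100 s FLIPR kinetic read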
# V1aR counter: agonists of human V1a receptor, primary screen, counter-screen for OXTR agonist project, fluorescence, CHO-V1R cells. Vasopressin V1a receptor (Homo sapiens), P37288. Fluo-8 calcium fluorescence, agonist mode; 0% DMSO, 100% 3 nM vasopressin. activation, % at 3 µM. actives 0.25% (n = 320,000). AID 2797, 2010;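 active = activation above the mean activation of all tested compounds plus 3 SD, per screening run, cut at about 20% in these data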;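 note: signal is peak over basal fluorescence ratio across a 100 second FLIPR read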
# Target sequence (P37288 whole entry, looked up): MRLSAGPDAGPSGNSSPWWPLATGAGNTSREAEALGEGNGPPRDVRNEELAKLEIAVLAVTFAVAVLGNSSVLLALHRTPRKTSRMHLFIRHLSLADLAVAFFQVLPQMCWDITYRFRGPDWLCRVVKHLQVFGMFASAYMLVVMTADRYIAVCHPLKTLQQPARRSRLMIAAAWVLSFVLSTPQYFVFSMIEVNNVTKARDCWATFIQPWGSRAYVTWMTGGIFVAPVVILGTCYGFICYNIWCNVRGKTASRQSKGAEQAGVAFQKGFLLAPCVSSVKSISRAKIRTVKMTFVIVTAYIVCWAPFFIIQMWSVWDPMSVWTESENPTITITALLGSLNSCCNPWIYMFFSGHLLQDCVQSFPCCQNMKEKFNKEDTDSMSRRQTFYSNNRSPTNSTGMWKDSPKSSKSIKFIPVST
# TAAR1 agonist: human TAAR1 agonists, primary screen, Fluo-8 calcium fluorescence, CHO RD-HGA16 cells; Trace amine-associated receptor 1 (Homo sapiens), Q96RJ0; vehicle wells 0%, saturating PEA agonist 100%; activation, % at 3 µM; actives 0.99% (n = 360,000); AID 624467, 2012;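 active = activation above the mean activation of all test compounds in the run plus 3 SD, cut at about 38% in these data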
#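 Assay system: CHO-derived RD-HGA16 cells with stable Gα16 and human TAAR1; timing: 17-24 h seeding, 75 min 37 °C dye, 30 min RT; read-out: % activation from peak over basal fluorescence ratio, DMSO-to-PEA scaled; measured by: kinetic Fluo-8 calcium fluorescence; benchmarks: low control DMSO, high control PEA (EC100); doses: 3 µM single concentration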
# OXTR potentiate: human OXTR potentiators, primary screen, fluorescence, CHO-OTR cells, Fluo-8 calcium; Oxytocin receptor (Homo sapiens), P30559; Fluo-8 calcium fluorescence, potentiator mode; 0% = oxytocin EC15, 100% = EC100; activation, % at 3 µM; actives 0.061% (n = 320,000); AID 2445, 2010;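 active = activation above that plate's cutoff, the mean activation of tested compounds plus 3 SD, cut at about 6.6% in these data, passing the limit was not always enough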;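 note: 100% uses oxytocin at 75 nM as the full agonist control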
#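 Material: human OTR in CHO cells. Compound: 3.0 µM, one dose. Timing: compound 6 min at room temperature before oxytocin, 100 s read. Evaluation: % activation of max/min ratio relative to oxytocin controls. Replication: single well per compound, singlicate. Signal: Fluo-8 calcium dye fluorescence.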
# TAAR1 antagonist: human TAAR1 antagonists, primary screen, Fluo-8 calcium fluorescence, CHO RD-HGA16 cells. Trace amine-associated receptor 1 (Homo sapiens), Q96RJ0. antagonist. inhibition, % at 3 µM. actives 1.5% (n = 360,000). AID 624466, 2012;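 active = inhibition above a per-plate cutoff, the mean inhibition of test compounds on that plate plus 3 SD, cut at about 49% in these data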;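 note: 0% = DMSO plus EC80 beta-PEA response and 100% = DMSO alone without agonist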
#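 Assay system: CHO-derived RD-HGA16 cells stably expressing human TAAR1 plus Gα16. Timing: 140 s kinetic read after compound, 140 s after agonist. Technique: kinetic Fluo-8 calcium fluorescence measurement. Measure: % inhibition of agonist calcium response.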
# * hit, by the source's call; x = no result shown; ! = a repeat was not active. The list is not random: actives were taken first. Their share in the collection is about 2.3%.
SMILES,OXTR agonist,V1aR counter,TAAR1 agonist,OXTR potentiate,TAAR1 antagonist
CC(OC(=O)c1ccc([N+](=O)[O-])o1)C(=O)Nc1nc(-c2ccc(F)c(F)c2)cs1 (centres undefined),x,x,6.0,x,58.6*
COc1ccc(-c2ccc3[nH]c4c(c3c2)CCN2C(=O)[C@@H]([C@H](C)O)[C@@H](N(C)C(=O)Nc3ccc(F)cc3)C[C@@H]42)cc1,x,x,7.0,x,49.1*
Cc1cc(C)cc(Cn2cc(CN3CC(N4CCN(C)CC4)CS3(=O)=O)nn2)c1 (centres undefined),x,x,4.0,x,-10.6
CSCCC(NS(=O)(=O)c1ccc2c(c1)OCCO2)C(=O)N(C)Cc1ccccc1F (centres undefined),1.3,6.2,31.1,-4.6,55.2*
O=C(CNc1cccc(Br)c1)Nc1ccc(S(=O)(=O)N2CCCCC2)cc1,x,x,9.5,x,-8.7
COc1cc(/C=N/NC(=O)c2ccc(-c3ccccc3)cc2)cc(OC)c1OC,-0.1,1.2,4.9,-8.8,42.5
CC(C)c1cccc(-c2ccc3c(c2)S(=O)(=O)c2cccc(C(=O)NCc4ccccc4Cl)c2C3=O)c1,0.9,0.3,x,0.2,x
NC(=O)c1nsc(C(=O)N(c2ccccc2)C(C(=O)NC2CCCC2)c2ccc3ncccc3c2)c1N (centres undefined),-0.8,3.4,8.3,-10.3,51.3*
O=[N+]([O-])c1ccc(Oc2ccc(S(=O)(=O)Nc3ccccc3)cc2)cc1,31.2*,22.4*,x,-15.9,x
Cc1c(C(=O)O)cccc1-c1ccc(/C=N/Nc2ccc(Br)cc2)o1,3.1,-0.2,22.6,-1.7,58.6*
CCN1CCN(c2ccc(S(=O)(=O)N3CCCCC3)cc2NC(=O)Cc2ccc(Cl)c(Cl)c2)CC1,86.3*,48.9*,x,-18.4,x
COc1ccccc1-c1cc(NC(C)=O)c2ncc(-c3ccc(S(C)(=O)=O)cc3)n2c1,x,x,10.7,x,10.0
C[C@H](CO)N1C[C@H](C)[C@@H](CN(C)C(=O)Nc2ccc(-c3cccs3)cc2)OCc2cn(nn2)CCCC1=O,x,x,0.1,x,7.9
CCOC(=O)C1=CCN(S(=O)(=O)c2ccccc2C)C1c1ccc(F)cc1 (centres undefined),x,x,8.1,x,16.5
COc1ccc(-c2csc(NC(=O)Cc3ccccc3)n2)cc1OC,-0.1,2.7,0.9,-7.6,3.7
CCOC(=O)Cc1csc(NC(=O)/C=C/c2ccc(Br)o2)n1,3.6,5.4,8.8,-5.4,48.6*
CN1CCN(C(CC(=O)Nc2cccc(O)c2)C(=O)O)CC1 (centres undefined),0.8,0.4,x,-2.7,x
COc1ccc(N2CCN(C(=O)COC(=O)c3oc4ccccc4c3C)CC2)cc1,5.3,8.9,25.8,-11.8,51.3*
COC(=O)[C@]12CCCCC=C1N(CCc1ccc(OC)c(OC)c1)C(=O)[C@H](CC(=O)N1CCSCC1)C2,x,x,12.2,x,60.6*
CN(CCC#N)C(=O)COC(=O)C1c2ccccc2Oc2ccccc21,2.4,1.4,1.3,-1.6,-17.3
Cc1ccc(Oc2nc3c(c(=O)n(Cc4ccccc4F)c(=O)n3C)n2C)cc1,-0.2,0.2,20.3,3.8,49.7*
CCNc1ccc(S(=O)(=O)N2CCOCC2)cc1NCC(=O)Nc1cccc(Br)c1,x,x,12.6,x,53.3*
O=S(=O)(NCC(Nc1ccccc1)c1ccccc1)c1ccc(Cl)cc1 (centres undefined),-1.9,0.4,-1.1,-16.3,51.3*
CCCCn1nc(C(=O)Nc2ccc(-n3cnnn3)cc2)c2ccccc2c1=O,-1.3,0.4,23.5,-2.0,51.5*
O=C(COC(=O)/C=C/c1cccs1)NC1CC1,0.5,0.0,3.0,3.6,-0.7
SMILES,OXTR agonist,V1aR counter,TAAR1 agonist,OXTR potentiate,TAAR1 antagonist
Nc1nonc1N/N=C\c1ccccc1,-1.1,-0.2,40.8*,3.8,-22.4
C=CCC[C@@H](Cc1ccc(F)cc1)C(=O)OC[C@H](Cc1c[nH]c2ccccc12)NC(=O)[C@@H](CC=C)CC(=O)N[C@H](CO)Cc1ccccc1,0.8,1.7,14.5,-10.8,55.0*
CC(C)C(NS(=O)(=O)c1cccs1)C(=O)NCCCN1CCCCCC1 (centres undefined),1.1,-0.1,0.6,1.5,-8.2
CCCc1cc(=O)[nH]c2nnc(SCC(=O)N3CC(C)OC(C)C3)n12 (centres undefined),1.8,1.3,0.4,-9.9,-2.5
COc1ccc(/C=N/N(C)c2cc(=O)n(C)c(=O)[nH]2)cc1OC,-1.4,-0.2,1.7,-9.6,-4.7
Cc1ccc(CN(c2ccc(C(=O)NCc3ccccn3)cc2)S(C)(=O)=O)cc1,15.8,15.2,37.5*,-8.0,16.6
CN(c1ccc(C(=O)NCCc2ccccc2)cc1)S(C)(=O)=O,0.4,0.8,40.3*,0.0,-2.8
Cc1sc2ncnc(N3CCC(C(=O)Nc4ccc(Cl)c(Cl)c4)CC3)c2c1C,0.0,0.6,15.9,-7.7,23.7
O=C(Nc1cccnc1)c1ccc(COc2ccccc2Br)o1,1.4,4.9,4.4,-9.8,17.8
CN(C)CCNC(=O)c1ccc(CS(=O)(=O)c2c(Cl)cccc2Cl)o1,0.2,0.3,0.1,0.9,3.8
CCc1ccccc1N(C(=O)c1snc(C(N)=O)c1N)C(C(=O)NCC1CCCO1)c1ccc(N(C)C)cc1 (centres undefined),x,x,-1.1,x,-7.0
CN1C(C(=O)Nc2cccc(O)c2)=CC(c2cccs2)=NS1(=O)=O,0.1,1.6,4.8,-5.5,17.9
CCN(CC(=O)Nc1ccccc1OC)C(=O)c1ccc(NC(=O)c2cccs2)cc1,0.1,1.5,16.1,-4.8,44.1
COc1cc(C(=O)OCc2cc(=O)oc3c(C)c(C)ccc23)ccc1OC(F)F,0.0,1.5,-0.2,-4.0,7.3
CCN1C/C(=C/c2ccc(N3CCOCC3)cc2)C(=O)/C(=C/c2ccc(N3CCOCC3)cc2)C1,25.7*,21.6*,25.2,-11.7,40.2
Cc1ccc(NC(=O)c2ccc(S(=O)(=O)N3CCOCC3)cc2)cc1,1.0,1.3,-2.6,-10.6,5.0
O=C(COc1ccc([N+](=O)[O-])cc1)Nc1ccc(S(=O)(=O)N2CCOCC2)cc1,16.2,11.8,47.1*,-10.5,-7.5
CN=C1SC(CC(=O)NCCc2ccc(OC)c(OC)c2)C(=O)N1C (centres undefined),33.5*,47.0*,0.7,-12.7,-24.3
CC(C)=C1C2CCC1C1C(=O)N(CCc3ccccc3)C(=O)C21 (centres undefined),-2.3,4.1,10.9,-7.9,11.5
CC(=O)N/C(=C\c1ccccc1)C(=O)OCCCOC(=O)/C(=C/c1ccccc1)NC(C)=O,-1.2,0.0,1.4,-0.2,-9.8
CCCCCCCCN1C(=O)[C@@H](CC(=O)N2CCN(C(=O)c3ccco3)CC2)C[C@@]2(C(=O)OC)C1=C[C@H](C1CCCC1)O[C@@H]2C,x,x,-1.9,x,-1.4
CC(=O)Nc1ccc(S(=O)(=O)N(C)c2ccc(OCC(=O)Nc3ccccc3C(C)=O)cc2)cc1,x,x,13.0,x,55.0*
CCCCCc1c(C)nc(Nc2ccccc2)[nH]c1=O,4.2,5.8,38.1*,-31.2,-1.5
CCN(CC)CCn1c2c(c(SCC(=O)Nc3cc(C)on3)nc1=O)CCCC2,-0.7,-0.3,6.2,1.8,-22.8
